bovine MsrA act – activates bovine MsrA enzyme; purified bovine MsrA, absorbance read-out; activation, % at 10.6 µM; hit rate 0.3% among 360,000; AID 602163; in the data active means activation above about 7.5%;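 further: 0% = vehicle and 100% = reference activator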
NR2E3 ag-1 – activates human photoreceptor nuclear receptor NR2E3 | Q9Y5X4 | GST-NR2E3/biotin-RetCOR TR-FRET, 1536-well | inhibition of corepressor binding, % at 4.78 µM | hit rate 0.12% among 320,000 | AID 2300;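 active means percent inhibition above the cutoff of mean plus 3 SD of all tested compounds, set per screening campaign, cut at about 20% in these data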;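 further: 0% = DMSO wells and 100% = biotin wells as full block of FRET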
Target sequence (Q9Y5X4 whole entry, looked up): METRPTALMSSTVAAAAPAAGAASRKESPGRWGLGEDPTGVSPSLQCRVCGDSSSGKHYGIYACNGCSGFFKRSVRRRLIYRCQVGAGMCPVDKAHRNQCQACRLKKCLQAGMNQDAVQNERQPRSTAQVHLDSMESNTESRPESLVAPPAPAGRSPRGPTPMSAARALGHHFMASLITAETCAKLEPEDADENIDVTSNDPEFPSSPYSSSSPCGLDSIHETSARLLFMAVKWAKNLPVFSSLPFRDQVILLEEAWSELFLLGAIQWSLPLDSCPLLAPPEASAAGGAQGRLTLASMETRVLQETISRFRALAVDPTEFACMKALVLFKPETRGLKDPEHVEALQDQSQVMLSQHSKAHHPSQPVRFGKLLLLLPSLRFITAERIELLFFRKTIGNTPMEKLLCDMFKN
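Material – GST-tagged NR2E3 plus biotinylated RetCOR corepressor · Quantity – NR2E3 fusion 1.35 nM · Times – 5 h incubation at 4 °C · Medium – pH 7.5 Tris-based buffer · Technique – TR-FRET, Eu(K)-anti-GST donor, streptavidin-D2 acceptor, ex 340, em 617/671 nm · Benchmarks – high control biotin, low control 0.6% DMSO · Format – 1536-well plates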
MsrA inhibitor – inhibits bovine methionine sulfoxide reductase A; purified bovine MsrA, absorbance read-out; inhibition, % at 15.5 µM; hit rate 0.75% among 360,000; in the data active means inhibition above about 4.5%;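 further: 0% = vehicle wells with enzyme and 100% = reference inhibitor wells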
NadD inh – blocks S. aureus nicotinate mononucleotide adenylyltransferase | purified NadD enzyme, colorimetric absorbance read-out | inhibition, % at 20 µM | hit rate 0.78% among 360,000; in the data active means inhibition above about 26%
GalR3 antag – human GalR3 antagonism; O60755; HEK293 GalR3-CNG cAMP membrane potential fluorescence; galR3 body fused to GalR1 C-terminus; inhibition, % at 3 µM; hit rate 0.44% among 360,000; AID 651719;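 active means inhibition above the screen-wide average plus 3 SD, cut at about 13% in these data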;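 further: forskolin and galanin both at EC90 stimulate the cells; cAMP rise reported by CNG channel membrane potential dye signal; 0% = forskolin plus galanin with DMSO and 100% = forskolin alone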
NR2E3 ag-2 – human photoreceptor-specific nuclear receptor agonism; Q9Y5X4; CHO-S Gal4-NCOR/VP16-NR2E3 two-hybrid, luciferase; inhibition of corepressor binding, % at 3.98 µM; hit rate 0.35% among 360,000;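 active means inhibition above the mean of all tested compounds plus 3 SD, cut at about 70% in these data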;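 further: 0% = DMSO with NR2E3 transfected cells and 100% = cells lacking NR2E3 construct; higher means lower luciferase signal from less NR2E3 corepressor binding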
NR2E3 ag conf – confirmation of human NR2E3 agonists; shares compounds with NR2E3 ag-2; CHO-S mammalian two-hybrid NR2E3-NCOR, luciferase luminescence; inhibition, % at 3.98 µM; hit rate 51% among 2,300;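 active means average inhibition above a cutoff equal to the mean inhibition of all tested compounds plus one SD, cut at about 70% in these data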;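 further: 0% = DMSO in NR2E3 cells and 100% = DMSO in cells lacking NR2E3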
GAL4-VP16 luc – GAL4-VP16 reporter inhibition in NR2E3 agonist counterscreen; shares compounds with NR2E3 ag-2; CHO-S GAL4-VP16 luciferase reporter, luminescence; inhibition, % at 3.98 µM; hit rate 29% among 2,300; AID 624379;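 active means mean inhibition above a cutoff equal to the average over all tested compounds plus one standard deviation, cut at about 70% in these data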;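 further: luciferase from a UAS reporter driven by GAL4-VP16 transactivation; 0% = DMSO with VP16-transfected cells and 100% = DMSO with cells lacking VP16; higher means less reporter light so more repression of VP16 activity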
The depositor's hits bear a star. An excerpt weighted towards active compounds, which were near 2.5% of everything screened.

Cc1ncsc1CCOC(=O)c1ccc(Cl)cc1 was read as bovine MsrA act 0, NR2E3 ag-1 4, MsrA inhibitor 1, NadD inh 2, GalR3 antag -5 and NR2E3 ag-2 8.
For COc1cccc(C(=O)c2cn(CC(=O)NCc3ccco3)c3nc(C)ccc3c2=O)c1 the results were bovine MsrA act -3, NR2E3 ag-1 -3, MsrA inhibitor 1, NadD inh 7, GalR3 antag 3 and NR2E3 ag-2 -7.
For CSC(=S)NN=C(C)c1cccc(C)n1 the results were bovine MsrA act -2, MsrA inhibitor 1, NadD inh 2, GalR3 antag -3, NR2E3 ag-2 66, NR2E3 ag conf 38 and GAL4-VP16 luc 32.
For CCOC(=O)C1CCCN(C2CCN(Cc3nc(-c4ccccc4)no3)CC2)C1 (stereo unspecified) the results were bovine MsrA act -2, NR2E3 ag-1 1, MsrA inhibitor 0, NadD inh 4, GalR3 antag -1 and NR2E3 ag-2 9.
`FC(F)(F)c1ccc2c(c1)C1C=CCC1C(c1ccncc1)N2` (stereo unspecified) gave bovine MsrA act -4, MsrA inhibitor 2, NadD inh 4, GalR3 antag -2 and NR2E3 ag-2 2.
Screening COC(=O)c1nnn(-c2ccsc2C(=O)OC)c1C(=O)OC returned bovine MsrA act -1, NR2E3 ag-1 -2, MsrA inhibitor 0, NadD inh -1, GalR3 antag 0 and NR2E3 ag-2 -9.
Screening N#C/C(=C/c1ccc(Sc2nc3ccccc3[nH]2)o1)c1ccccc1F returned bovine MsrA act -11, NR2E3 ag-1 0, MsrA inhibitor 2, NadD inh 1, GalR3 antag -4, NR2E3 ag-2 62, NR2E3 ag conf 78* and GAL4-VP16 luc 63.
CCN(CC)c1ccc(/C=C/c2ccc3ccc(OC)cc3[n+]2CC)cc1 was read as bovine MsrA act -1, NR2E3 ag-1 -6, MsrA inhibitor 0, NadD inh 7, GalR3 antag -10, NR2E3 ag-2 64, NR2E3 ag conf 98* and GAL4-VP16 luc 77*.
CCc1ccccc1NC(=O)COC(=O)c1c(C)nsc1NC was read as bovine MsrA act -4, NR2E3 ag-1 3, MsrA inhibitor 0, NadD inh 1, GalR3 antag -3 and NR2E3 ag-2 21.
CC(=O)C1=C(O)CC(c2ccccc2)CC1=NCCc1ccccc1 (stereo unspecified) was read as bovine MsrA act -2, NR2E3 ag-1 13, MsrA inhibitor -1, NadD inh -5, GalR3 antag -2 and NR2E3 ag-2 -28.
Screening CCOC(=O)/C(C#N)=C/c1ccc(N2CCN(C)CC2)cc1 returned bovine MsrA act 1, NR2E3 ag-1 0, MsrA inhibitor 3, NadD inh -9, GalR3 antag 0 and NR2E3 ag-2 -14.
Cc1nc(SCC(=O)c2cccs2)c2oc3ccccc3c2n1 was read as bovine MsrA act -2, NR2E3 ag-1 3, MsrA inhibitor 1, NadD inh -6, GalR3 antag -2 and NR2E3 ag-2 -101.
`CC1(C)Cc2c(sc3nnn(Cc4ccccc4)c(=O)c23)CO1` gave bovine MsrA act 1, NR2E3 ag-1 -3, MsrA inhibitor 0, NadD inh -9, GalR3 antag -5 and NR2E3 ag-2 6.
COc1ccccc1OCCNS(=O)(=O)c1ccc2oc3ccccc3c2c1 was read as bovine MsrA act -2, NR2E3 ag-1 0, MsrA inhibitor 0, NadD inh -5, GalR3 antag -6, NR2E3 ag-2 51, NR2E3 ag conf 62 and GAL4-VP16 luc 68.
For NS(=O)(=O)c1ccc(CCNc2ncnc3sccc23)cc1 the results were bovine MsrA act 0, NR2E3 ag-1 3, MsrA inhibitor -1, NadD inh 0, GalR3 antag 4 and NR2E3 ag-2 12.
CNc1snc(C)c1C(=O)OCC(=O)Nc1ccc(C)cc1F was read as bovine MsrA act -1, MsrA inhibitor -1, NadD inh -2, GalR3 antag -5, NR2E3 ag-2 48, NR2E3 ag conf 31 and GAL4-VP16 luc 39.
`CCNC(=O)Nc1cc(S(=O)(=O)Nc2ccc(OC)cc2)ccc1N1CCOCC1` gave bovine MsrA act -2, NR2E3 ag-1 0, NadD inh 2, NR2E3 ag-2 85*, NR2E3 ag conf 84* and GAL4-VP16 luc 76*.
`COc1cc(NS(=O)(=O)c2ccc(C)cc2)c2ncccc2c1` gave bovine MsrA act -3, NR2E3 ag-1 0, MsrA inhibitor -1, NadD inh 0, GalR3 antag -1, NR2E3 ag-2 82*, NR2E3 ag conf -20 and GAL4-VP16 luc 3.
`OC(c1cc(C(F)(F)F)nc2c(C(F)(F)F)cccc12)C1CCCCN1` (stereo unspecified) gave bovine MsrA act -8, NR2E3 ag-1 4, MsrA inhibitor -2, NadD inh -4, GalR3 antag -4 and NR2E3 ag-2 14.
`Clc1ccc(/C=N/Nc2ncnc3nc[nH]c23)cc1` gave bovine MsrA act -3, NR2E3 ag-1 2, MsrA inhibitor 4, NadD inh -5, GalR3 antag -5 and NR2E3 ag-2 -108.
Screening Cc1cc(Cl)ccc1C(O)c1ncc(-c2ccc(F)cc2)[nH]1 (stereo unspecified) returned bovine MsrA act -3, NadD inh -2, NR2E3 ag-2 59, NR2E3 ag conf 6 and GAL4-VP16 luc 32.
`c1ccc(CCNc2ncnc3ccccc23)cc1` gave bovine MsrA act -4, NR2E3 ag-1 3, MsrA inhibitor -2, NadD inh 3, GalR3 antag 93*, NR2E3 ag-2 50, NR2E3 ag conf 89* and GAL4-VP16 luc 70.
Screening Cc1ccc(N=Nc2c(C)[nH]n(C(N)=S)c2=O)cc1C returned bovine MsrA act -4, NR2E3 ag-1 -2, MsrA inhibitor 1, NadD inh 2, GalR3 antag -1 and NR2E3 ag-2 15.
`C=CCNC(=S)N/N=C(\C)c1ccccn1` gave bovine MsrA act -9, NR2E3 ag-1 -1, MsrA inhibitor 1, NadD inh -5, GalR3 antag -3, NR2E3 ag-2 84*, NR2E3 ag conf 6 and GAL4-VP16 luc 12.
